For four compounds, MIC results are on record in ChEMBL document CHEMBL1649139, “A novel gene, erm(41), confers inducible macrolide resistance to clinical isolates of Mycobacterium abscessus but is absent from Mycobacterium chelonae” (2009).

Assay type in all cases: functional
Assay [1] deals with Mycobacteroides abscessus. In words: Antimicrobial activity against Mycobacterium abscessus isolate MC879 on day 4 by broth microdilution method. Particulars: isolate MC879, 96 h.
In assay [2] the test system is Mycobacteroides abscessus. As to the kind of experiment: Antimicrobial activity against Mycobacterium abscessus isolate MC1028 on day 4 by broth microdilution method. Particulars: isolate MC1028, 96 h. (In general: Dilution methods test growth across graded concentrations, often in twofold steps.)
Assay [3] has as its system Mycolicibacterium smegmatis. In words: Antimicrobial activity against Mycobacterium smegmatis transformed with erm allele Mycobacterium abscessus isolate MC879 by broth microdilution method.
Assay [4] has as its system Mycolicibacterium smegmatis. As to the kind of experiment: Antimicrobial activity against Mycobacterium smegmatis transformed with erm allele Mycobacterium abscessus isolate MC958 by broth microdilution method.
Assay [5] concerns Mycolicibacterium smegmatis. As to the kind of experiment: Antimicrobial activity against Mycobacterium smegmatis transformed with erm allele Mycobacterium abscessus isolate MC719 by broth microdilution method.
Assay [6] deals with Mycolicibacterium smegmatis. In words: Antimicrobial activity against Mycobacterium smegmatis transformed with erm allele Mycobacterium abscessus isolate MC720 by broth microdilution method.
The subject of assay [7] is Mycolicibacterium smegmatis. As to the kind of experiment: Antimicrobial activity against Mycobacterium smegmatis transformed with erm allele Mycobacterium abscessus isolate MC879 preincubated with 2 ug/ml erythromycin for 20 to 24 hrs by broth microdilution method.
Assay [8] deals with Mycolicibacterium smegmatis. In words: Antimicrobial activity against Mycobacterium smegmatis transformed with erm allele Mycobacterium abscessus isolate MC958 preincubated with 2 ug/ml erythromycin for 20 to 24 hrs by broth microdilution method.
Assay [9] has as its system Mycolicibacterium smegmatis. As to the kind of experiment: Antimicrobial activity against Mycobacterium smegmatis transformed with erm allele Mycobacterium abscessus isolate MC719 preincubated with 2 ug/ml erythromycin for 20 to 24 hrs by broth microdilution method.
The test system of assay [10] is Mycolicibacterium smegmatis. As to the kind of experiment: Antimicrobial activity against Mycobacterium smegmatis transformed with erm allele Mycobacterium abscessus isolate MC720 preincubated with 2 ug/ml erythromycin for 20 to 24 hrs by broth microdilution method.
Assay [11] deals with Mycolicibacterium smegmatis. As to the kind of experiment: Antimicrobial activity against Mycobacterium smegmatis transformed with erm allele Mycobacterium abscessus isolate MAB30 by broth microdilution method.
The subject of assay [12] is Mycolicibacterium smegmatis. As to the kind of experiment: Antimicrobial activity against Mycobacterium smegmatis transformed with erm allele Mycobacterium abscessus isolate MC1028 by broth microdilution method.
Assay [13] deals with Mycolicibacterium smegmatis. As to the kind of experiment: Antimicrobial activity against Mycobacterium smegmatis transformed with erm allele Mycobacterium abscessus isolate MC1082 by broth microdilution method.
For assay [14], the system named is Mycolicibacterium smegmatis. In words: Antimicrobial activity against Mycobacterium smegmatis transformed with erm allele Mycobacterium abscessus isolate MAB30 preincubated with 2 ug/ml erythromycin for 20 to 24 hrs by broth microdilution method.
Assay [15] deals with Mycolicibacterium smegmatis. As to the kind of experiment: Antimicrobial activity against Mycobacterium smegmatis transformed with erm allele Mycobacterium abscessus isolate MC1028 preincubated with 2 ug/ml erythromycin for 20 to 24 hrs by broth microdilution method.
For assay [16], the system named is Mycolicibacterium smegmatis. In words: Antimicrobial activity against Mycobacterium smegmatis transformed with erm allele Mycobacterium abscessus isolate MC1082 preincubated with 2 ug/ml erythromycin for 20 to 24 hrs by broth microdilution method.
Assay [17] relates to Mycobacteroides abscessus. In words: Antimicrobial activity against Mycobacterium abscessus isolate MC879 at day 7 by broth microdilution method. Particulars: isolate MC879, 168 h. In short, it runs like this: (§1)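 Clarithromycin MIC by broth microdilution following CLSI guidelines. Organisms were preincubated […], for 3 days before the assay. This allowed at least two generations, judged by the rise in turbidity. The MIC was read at the stated day, with incubation extended from day 3 to as long as 14 days.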

Assay [18] concerns Mycobacteroides abscessus. In words: Antimicrobial activity against Mycobacterium abscessus isolate MC958 at day 7 by broth microdilution method. Particulars: isolate MC958, 168 h. In short, it runs like this:
as §1

Assay [19] concerns Mycobacteroides abscessus. As to the kind of experiment: Antimicrobial activity against Mycobacterium abscessus isolate MC1028 at day 7 by broth microdilution method. Particulars: isolate MC1028, 168 h. In short, it runs like this: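 Clarithromycin MIC by CLSI-conforming broth microdilution. Before testing, cultures were preincubated for 3 days, either in medium alone or in clarithromycin or erythromycin (tested range 0.01–1 μg/ml). Preincubation ran for at least two generations, judged by turbidity increase. Plates were read on day 3 and on extended incubation at days 5 to 14.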

Assay [20] relates to Mycobacteroides abscessus. As to the kind of experiment: Antimicrobial activity against Mycobacterium abscessus isolate MC879 at day 5 preincubated with 0.1 ug/ml for 3 days by broth microdilution method. In a few lines:
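To test inducible resistance, cultures were preincubated for 3 days in clarithromycin or erythromycin, within 0.01–1 μg/ml. The period was set so cultures passed at least two generations, judged by turbidity increase. Clarithromycin MIC was then determined by CLSI-conforming broth microdilution and read on the stated day, from day 3 up to 14.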

The subject of assay [21] is Mycolicibacterium smegmatis. As to the kind of experiment: Antimicrobial activity against Mycobacterium smegmatis transformed with erm allele Mycobacterium abscessus isolate MC879-2 by broth microdilution method.
Assay [22] concerns Mycolicibacterium smegmatis. As to the kind of experiment: Antimicrobial activity against Mycobacterium smegmatis transformed with erm allele Mycobacterium abscessus isolate MC879-2 preincubated with 2 ug/ml erythromycin for 20 to 24 hrs by broth microdilution method.
In assay [23] the test system is Mycobacteroides abscessus. As to the kind of experiment: Antimicrobial activity against Mycobacterium abscessus isolate MC958 on day 4 by broth microdilution method. Particulars: isolate MC958, 96 h.

SMILES strings stand for the structures. ≈ marks a conversion by molar mass, not a printed value. Numbered stars: 1 amine (or outer) side, 2 acyl side, 3 side chain; on linkers, the order of the positions; unused ones are H or OH. Bridge positions count the residues as written; N and C are the ends. Square brackets hold non-standard residues; d marks the D form. Peptide text beside a SMILES is read from it. * marks the point of attachment. X1 = O=C1C[C@@H](C(=O)[*:2])N([*:1])C[C@H]1CS[C@@H]1CN2CCC1CC2; NMePhe(4-NMe2) = CN[C@@H](Cc1ccc(N(C)C)cc1)C(=O)O; Picolinoyl(3-OH) = O=C(c1ncccc1O)*; Phg = N[C@H](C(=O)O)c1ccccc1; dAbu = CC[C@@H](N)C(=O)O

One may read the MIC as the least concentration at which growth counts as inhibited. As to `CCC[C@@H]1C[C@@H](C(=O)N[C@@H]([C@H]2O[C@H](SC)[C@H](O)[C@@H](O)[C@H]2O)[C@H](C)Cl)N(C)C1` [CLINDAMYCIN], the MIC in assay [1], in [2], in [3], in [4], in assay [5] and in [6] was 64 µg/mL (≈ 151 µM) in each case. For the same compound, the minimum inhibitory concentration (MIC) is above 512 µg/mL in assay [7]; above 512 µg/mL in assay [8]; above 512 µg/mL in assay [9]; above 512 µg/mL in assay [10]; 32 µg/mL (≈ 75.3 µM) in assay [11]; 32 µg/mL (≈ 75.3 µM) in assay [12]. Besides, the MIC in [13] is 32 µg/mL (≈ 75.3 µM); in [14], 32 µg/mL; in assay [15], 32 µg/mL; in assay [16] it was 32 µg/mL; in assay [17], above 256 µg/mL; in assay [18], above 256 µg/mL. Besides, the MIC was above 256 µg/mL in assay [19] and 64 µg/mL (≈ 151 µM) in assay [20].

For `CC[C@H]1OC(=O)[C@H](C)[C@@H](O[C@H]2C[C@@](C)(OC)[C@@H](O)[C@H](C)O2)[C@H](C)[C@@H](O[C@@H]2O[C@H](C)C[C@H](N(C)C)[C@H]2O)[C@](C)(O)C[C@@H](C)C(=O)[C@H](C)[C@@H](O)[C@]1(C)O` [ERYTHROMYCIN], the MIC was 32 µg/mL (≈ 43.6 µM) in [3]; 32 µg/mL (≈ 43.6 µM) in assay [4]; 32 µg/mL (≈ 43.6 µM) in assay [5]; 32 µg/mL (≈ 43.6 µM) in [6]; above 128 µg/mL in [7]; above 128 µg/mL in assay [8]. Besides, the minimal inhibitory concentration (MIC) is above 128 µg/mL in assay [9]; above 128 µg/mL in assay [10]; 32 µg/mL (≈ 43.6 µM) in assay [21]; above 128 µg/mL in assay [22]; 4 µg/mL (≈ 5.45 µM) in [11]; 4 µg/mL (≈ 5.45 µM) in assay [12]. The MIC in assay [13] was 4 µg/mL (≈ 5.45 µM); in assay [14], 4 µg/mL; in [15], 4 µg/mL; in [16] it was 4 µg/mL.

On to `CC[C@H]1NC(=O)[C@@H](NC(=O)c2ncccc2O)[C@@H](C)OC(=O)[C@H](c2ccccc2)NC(=O)[C@@H]2CC(=O)[C@H](CS[C@@H]3CN4CCC3CC4)CN2C(=O)[C@H](Cc2ccc(N(C)C)cc2)N(C)C(=O)[C@@H]2CCCN2C1=O` [QUINUPRISTIN] ({Picolinoyl(3-OH)}-T[dAbu]P[NMePhe(4-NMe2)][X1][Phg]; ester 1-C), for which the minimal inhibitory concentration (MIC) was determined as 64 µg/mL (≈ 62.6 µM) in [1]; 64 µg/mL (≈ 62.6 µM) in [2]; 128 µg/mL (≈ 125 µM) in assay [3]; 128 µg/mL (≈ 125 µM) in [4]; 128 µg/mL (≈ 125 µM) in [5]; 128 µg/mL (≈ 125 µM) in [6]. In addition, the minimum inhibitory concentration (MIC) was 128 µg/mL in assay [7]; 128 µg/mL in assay [8]; 128 µg/mL in [9]; 128 µg/mL in assay [10]; 128 µg/mL (≈ 125 µM) in [11]; 128 µg/mL (≈ 125 µM) in assay [12]. Besides, the MIC was 128 µg/mL (≈ 125 µM) in assay [13]; 128 µg/mL in [14]; 128 µg/mL in assay [15]; 128 µg/mL in [16]; above 256 µg/mL in assay [17]; above 256 µg/mL in assay [18]. The minimal inhibitory concentration (MIC) in assay [19] was above 256 µg/mL; in [20], 64 µg/mL (≈ 62.6 µM).

As to `CC[C@H]1OC(=O)[C@H](C)C(=O)[C@H](C)[C@@H](O[C@@H]2O[C@H](C)C[C@H](N(C)C)[C@H]2O)[C@](C)(OC)C[C@@H](C)C(=O)[C@H](C)[C@H]2N(CCCCn3cnc(-c4cccnc4)c3)C(=O)O[C@]12C` [TELITHROMYCIN], the MIC is 32 µg/mL (≈ 39.4 µM) in assay [1]; 32 µg/mL (≈ 39.4 µM) in [23]; 32 µg/mL (≈ 39.4 µM) in assay [2]; 8 µg/mL (≈ 9.85 µM) in assay [3]; 8 µg/mL (≈ 9.85 µM) in [4]; 8 µg/mL (≈ 9.85 µM) in assay [5]. Also, the MIC in assay [6] is 8 µg/mL (≈ 9.85 µM); in [7], above 128 µg/mL; in assay [8], above 128 µg/mL; in [9], above 128 µg/mL; in assay [10] it was above 128 µg/mL; in [11] it was 4 µg/mL (≈ 4.93 µM). The minimal inhibitory concentration (MIC) in assay [12] was 4 µg/mL (≈ 4.93 µM); in [13] it was 4 µg/mL (≈ 4.93 µM); in assay [14] it was 4 µg/mL; in assay [15] it was 4 µg/mL; in assay [16] it was 4 µg/mL; in assay [17], above 128 µg/mL. In addition, the MIC in assay [18] and in assay [19] was above 128 µg/mL each time.
